Source: ChEMBL document CHEMBL1137561 (J Med Chem, 2007)

Assays:
[1] = target: Human immunodeficiency virus type 1 reverse transcriptase (Human immunodeficiency virus 1, UniProt Q72547, V106A); assay: Inhibition of HIV1 reverse transcriptase V106A mutant
[2] = target: Human immunodeficiency virus type 1 reverse transcriptase (Human immunodeficiency virus 1, UniProt Q72547); assay: Inhibition of wild type HIV1 3B reverse transcriptase
[3] = Selectivity index, ratio of CC50 for MT4 cells to EC50 for HIV1 NL43 infected MT4 cells; type: functional
[4] = Cytotoxicity against MT4 cells after 4 days by MTT method; type: cell-based; conditions: human
In short: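 Mock-infected (noninfected) MT-4 cells, run in parallel with the antiviral test. Viable cells read by the MTT tetrazolium colorimetric method. […] Means ± SD from at least two experiments. The top concentration was limited where compounds precipitated in the culture medium.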

[5] = target: Human immunodeficiency virus type 1 reverse transcriptase (Human immunodeficiency virus 1, UniProt Q72547, K103N); assay: Inhibition of HIV1 reverse transcriptase K103N mutant
[6] = target: Human immunodeficiency virus type 1 reverse transcriptase (Human immunodeficiency virus 1, UniProt Q72547, V179D); assay: Inhibition of HIV1 reverse transcriptase V179D mutant
[7] = target: Human immunodeficiency virus type 1 reverse transcriptase (Human immunodeficiency virus 1, UniProt Q72547, Y188L); assay: Inhibition of HIV1 reverse transcriptase Y188L mutant
[8] = Inhibition of HIV1 reverse transcriptase Y1811 mutant; parameters: species or system Human immunodeficiency virus 1
In short: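 Recombinant HIV-1 RT Y181I mutant, purified to >95%, 10 min preincubation with inhibitor. Radioactive nucleotide incorporation into poly(rA)/oligo(dT) 10:1 was followed at varied nucleotide substrate levels, sampling every 2 min for initial velocities. Inhibitor spanned 0.2–5 Ki. Ki came from Lineweaver-Burk and Dixon plots. Means ± SD of at least three experiments.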

[9] = test system: Human immunodeficiency virus 1; assay: Antiviral activity against HIV1 NL43 in MT4 cells assessed as inhibition of viral induced cytopathic effect after 5 days by MTT method; conditions: Human immunodeficiency virus 1, NL43, MT4, 120 h
[10] = target: Human immunodeficiency virus type 1 reverse transcriptase (Human immunodeficiency virus 1, UniProt Q72547, L100I); assay: Inhibition of HIV1 reverse transcriptase L100I mutant
[11] = test system: Human immunodeficiency virus 1; assay: Antiviral activity against HIV1 with reverse transcriptase IRLL98 mutation in MT4 cells assessed as inhibition of viral induced cytopathic effect by MTT method; type: functional, organism-based; conditions: Human immunodeficiency virus 1, MT4
[12] = test system: Human immunodeficiency virus 1; assay: Antiviral activity against HIV1 with reverse transcriptase Y188L mutation in MT4 cells assessed as inhibition of viral induced cytopathic effect by MTT method; type: functional, organism-based; conditions: Human immunodeficiency virus 1, MT4
In short: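 MT-4 cells infected with the HIV-1 NNRTI-resistant mutant strain. Viable cells scored at day 5 post-infection by the MTT tetrazolium colorimetric method. Values are means ± SD from at least two experiments.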

[13] = test system: Human immunodeficiency virus 1; assay: Antiviral activity against HIV1 with reverse transcriptase Y181C mutation in MT4 cells assessed as inhibition of viral induced cytopathic effect by MTT method; type: functional, organism-based; conditions: Human immunodeficiency virus 1, MT4
In short: (§1)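 MT-4 cells infected with the HIV-1 NNRTI-resistant mutant strain. Viable cells scored at day 5 post-infection by the MTT tetrazolium colorimetric method. […] Values are means ± SD from at least two experiments.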

[14] = test system: Human immunodeficiency virus 1; assay: Antiviral activity against HIV1 with reverse transcriptase K103N mutation in MT4 cells assessed as inhibition of viral induced cytopathic effect by MTT method; type: functional, organism-based; conditions: Human immunodeficiency virus 1, MT4; in short: as §1
[15] = Resistance index, Ratio of EC50 for drug-resistant HIV1 with RT Y181C mutation in MT4 cells to EC50 for HIV1 NL43 in MT4 cells
[16] = Resistance index, Ratio of EC50 for drug-resistant HIV1 with RT IRLL98 mutation in MT4 cells to EC50 for HIV1 NL43 in MT4 cells
[17] = Resistance index, Ratio of EC50 for drug-resistant HIV1 with RT Y188L mutation in MT4 cells to EC50 for HIV1 NL43 in MT4 cells
[18] = Resistance index, Ratio of EC50 for drug-resistant HIV1 with RT K103N mutation in MT4 cells to EC50 for HIV1 NL43 in MT4 cells

SMILES	Ki [1] [nM]	Ki [2] [nM]	Ratio CC50/EC50 [3]	CC50 at 96 h [4] [nM]	Ki [5] [nM]	Ki [6] [nM]	Ki [7] [nM]	Ki [8] [nM]	EC50 [9] [nM]	Ki [10] [nM]	EC50 [11] [nM]	EC50 [12] [nM]	EC50 [13] [nM]	EC50 [14] [nM]	Ratio EC50 [15]	Ratio EC50 [16]	Ratio EC50 [17]	Ratio EC50 [18]
COc1ccccc1N1CCN(c2nc(Cc3c(F)cccc3F)c(C)c(=O)[nH]2)CC1	500	250	170	37000	> 20000	5000	25700	> 20000	218	10000								
Cc1c(Cc2c(F)cccc2F)nc(N2CCOCC2)[nH]c1=O	400	50	>3000	> 78000	> 20000	8300	> 20000	> 20000	26	900	> 10000	> 10000	> 10000	> 10000				
Cc1c(C(C)c2c(F)cccc2F)nc(N2CCCCC2)[nH]c1=O (stereo not given)	20	70	>10714	> 75000	600	10	3500	> 20000	7	2000	60	390	70	520	10	9	56	74
Cc1c(C(C)c2c(F)cccc2F)nc(N2CCOCC2)[nH]c1=O (stereo not given)	500	3	>37000	> 74000	3300	> 20000	5500	> 20000	2	10000	50	560	90	390	45	25	280	195
CCC(c1cc(=O)[nH]c(N(C)C)n1)c1c(F)cccc1F (stereo not given)	140	100	36500	73000	10000	30	5000	> 20000	2	3300	1600	> 10000	430	180	215	800		90
Cc1c(Cc2c(F)cccc2F)nc(N2CCSCC2)[nH]c1=O	90	150	>18500	> 74000	> 20000	40000	> 20000	> 20000	4	5000	> 10000	> 10000	> 10000	> 10000				
Cc1c(C(C)c2c(F)cccc2F)nc(N2CCC(C)CC2)[nH]c1=O (stereo not given)			27000	54000					2		300	220	10	322	5	150	110	161
Cc1c(Cc2c(F)cccc2F)nc(N(C)C2CCCCC2)[nH]c1=O			>8000	> 72000					9		2000	6200	140	4400	16	222	689	489
O=c1cc(Cc2c(F)cccc2F)nc(N2CCCCC2)[nH]1	200	2500	>6308	> 82000	> 20000	5000	> 20000	> 20000	13	10000	2200	8000	710	> 10000	55	169	615	
Cc1c(Cc2c(F)cccc2F)nc(N(C)C(C)C)[nH]c1=O			39500	79000					2		80	2300	30	1200	15	40	1150	600
CC(c1cc(=O)[nH]c(N(C)C)n1)c1c(F)cccc1F (stereo not given)	500		89000	89000					1		670	> 10000	260	120	260	670		120
Cc1c(Cc2c(F)cccc2F)nc(N2CCCCC2)[nH]c1=O			>26000	> 78000					3		820	10000	140	> 10000	47	273	3333	
CCN(C)c1nc(Cc2c(F)cccc2F)c(C)c(=O)[nH]1			>4722	> 85000					18		420	8000	710	4600	39	23	444	256
CN1CCN(c2nc(Cc3c(F)cccc3F)cc(=O)[nH]2)CC1	> 40000	11200	>13	> 78000	> 20000	> 40000	> 20000	> 20000	6090	> 20000								
Cc1c(C(C)c2c(F)cccc2F)nc(N2CCCC(C)C2)[nH]c1=O (stereo not given)			>24000	> 72000					3		200	120	14	193	5	67	40	64
CCC(c1nc(N(C)C)[nH]c(=O)c1C)c1c(F)cccc1F (stereo not given)	> 40000	1000	>11571	> 81000	> 20000	> 40000	> 20000	> 20000	7	> 20000	1180	480	290	1830	41	169	69	261
Cc1c(Cc2c(F)cccc2F)nc(N2CCN(c3ccccn3)CC2)[nH]c1=O	10	50	>5250	> 63000	> 20000	10	490	> 20000	12	> 20000								
Cc1c(Cc2c(F)cccc2F)nc(N(C)C)[nH]c1=O	700	100	>17800	> 89000	9000	1600	11000	> 20000	5	10000	500	> 10000	1820	2400	364	100		480
Cc1c(Cc2c(F)cccc2F)nc(N2CCN(C)CC2)[nH]c1=O	900	2000	>125	> 75000		> 40000			598									
